Experimental data published in ChEMBL document CHEMBL4004793, “Spoxazomicin D and Oxachelin C, Potent Neuroprotective Carboxamides from the Appalachian Coal Fire-Associated Isolate Streptomyces sp. RM-14-6” (J Nat Prod, 2017).
In brackets after ≈: the same amount, converted by molar mass. Activity calls are given as the source filed them. The calls are words filed in the database; no cut-off is given here.

Key:
[1] = system: Hippocampal neurone; test: Neuroprotective activity against EtOH-induced damage in Sprague-Dawley rat hippocampal neuron at 0.01 to 0.10 uM after 48 hrs by propidium iodide uptake assay; format: functional, cell-based
How it was run: (§1)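 Organotypic hippocampal slices from 8-day-old Sprague−Dawley rats in medium with 3.74 μM propidium iodide, with or without 100 mM EtOH plus test agent at varied concentrations, 48 h. Slices then imaged for propidium iodide uptake intensity as a marker of cell damage; post hoc statistical comparison vs control and vs EtOH.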

[2] = system: Escherichia coli; test: Antibacterial activity against Escherichia coli NRRL B-3708 up to 60 uM after 16 to 48 hrs; format: functional
How it was run: (§2)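 MIC determined after 16−48 h incubation, in triplicate, following earlier published protocols; kanamycin and ampicillin as positive controls for bacteria, amphotericin B for S. cerevisiae. S. aureus, S. enterica and S. cerevisiae strains from ATCC.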

[3] = system: A549; test: Cytotoxicity against human A549 cells assessed as decrease in cell viability up to 20 uM after 48 hrs by resazurin assay; format: functional, cell-based
How it was run: (§3)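 A549 non-small-cell lung cells from ATCC, run in triplicate following earlier published protocols; actinomycin D as positive control.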

[4] = system: Micrococcus luteus; test: Antibacterial activity against Micrococcus luteus NRRL B-287 up to 60 uM after 16 to 48 hrs; format: functional; how it was run: as §2
[5] = system: Staphylococcus aureus; test: Antibacterial activity against Staphylococcus aureus ATCC 6538 up to 60 uM after 16 to 48 hrs; format: functional; how it was run: as §2
[6] = system: Salmonella enterica; test: Antibacterial activity against Salmonella enterica ATCC 10708 up to 60 uM after 16 to 48 hrs; format: functional; how it was run: as §2
[7] = system: Saccharomyces cerevisiae; test: Antifungal activity against Saccharomyces cerevisiae ATCC 204508 up to 60 uM after 16 to 48 hrs; format: functional; how it was run: as §2
[8] = system: Hippocampal neurone; test: Neuroprotective activity against EtOH-induced damage in Sprague-Dawley rat hippocampal neuron after 48 hrs by propidium iodide uptake assay; format: functional, cell-based; how it was run: as §1
[9] = system: Saccharomyces cerevisiae; test: Antifungal activity against Saccharomyces cerevisiae ATCC 204508 after 16 to 48 hrs; format: functional; how it was run: as §2
[10] = system: A549; test: Cytotoxicity against human A549 cells assessed as decrease in cell viability after 48 hrs by resazurin assay; format: functional, cell-based; how it was run: as §3
[11] = system: Salmonella enterica; test: Antibacterial activity against Salmonella enterica ATCC 10708 after 16 to 48 hrs; format: functional; how it was run: as §2
[12] = system: Staphylococcus aureus; test: Antibacterial activity against Staphylococcus aureus ATCC 6538 after 16 to 48 hrs; format: functional; how it was run: as §2
[13] = system: Micrococcus luteus; test: Antibacterial activity against Micrococcus luteus NRRL B-287 after 16 to 48 hrs; format: functional; how it was run: as §2
[14] = system: HEK293; test: Modulation of unfolded protein response in HEK293 cells after 48 hrs by ASGR-Cluc secretion assay; settings: Homo sapiens
[15] = system: Hippocampal neurone; test: Neuroprotective activity against EtOH-induced damage in Sprague-Dawley rat hippocampal neuron at 0.01 uM after 48 hrs by propidium iodide uptake assay; format: functional, cell-based; how it was run: as §1

SMILES | Activity [2] | Activity [3] | Activity [4] | Activity [5] | Activity [6] | Activity [7] | further results
N[C@@H](COC(=O)c1ccccc1O)C(=O)N[C@@H](CO)C(=O)N[C@H](CCCN(O)C=O)C(=O)NCCC(=O)N[C@@H]1CCCN(O)C1=O | inactive | inactive | inactive | inactive | inactive | inactive | Activity [1]: Active
COC(=O)C1COC(c2ccccc2O)=N1 (configuration not stated) | inactive | inactive | inactive | inactive | inactive | inactive | 
O=CN(O)CCC[C@@H](NC(=O)[C@H](CO)NC(=O)[C@H](CO)NC(=O)c1ccccc1O)C(=O)NCCC(=O)N[C@@H]1CCCN(O)C1=O | inactive | inactive | inactive | inactive | inactive | inactive | Activity [8]: inactive
NC(=O)c1ccc[nH]1 | inactive | inactive | inactive | inactive | inactive | inactive | 
OC[C@@H]1COC(c2ccccc2O)=N1 | inactive | inactive | inactive | inactive | inactive | inactive | Activity [8]: inactive
C[C@H](CO)NC(=O)c1ccccc1O | inactive | inactive | inactive | inactive | inactive | inactive | 
CC(=O)NCCc1ccc(O)cc1 | inactive | inactive | inactive | inactive | inactive | inactive | 
CO[C@H]1CC[C@H](O[C@@H]2C[C@@H]([C@@H](C)/C=C(\C)C(=O)[C@H](C)C[C@H](C)C(=O)[O-])O[C@@]3(CC[C@@](C)([C@H]4CC[C@@H](C)[C@@]5(O[C@@H]([C@H]6O[C@@](O)(CO)[C@H](C)C[C@@H]6C)C[C@@H]5C)O4)O3)[C@@H]2C)O[C@@H]1C.[Na+] |  |  |  |  |  |  | MIC ([9]; Saccharomyces cerevisiae, ATCC 204508, read-out: MIC): 0.1 to 3 µM; IC50 ([10]; a549): 1.9 µM; MIC [11]: 0.1 to 3 µM; MIC [12]: 0.1 to 3 µM; MIC [13]: 0.1 to 3 µM; EC50 [14]: 0.109 µM
CC1=CC(=O)C[C@]2(C)CC[C@@H](C(C)(C)O)C[C@@H]12 | inactive |  | inactive | inactive | inactive | inactive | 
C[C@@H](CO)NC(=O)c1ccccc1O | inactive | inactive | inactive | inactive | inactive | inactive | 
NC(=O)Cc1ccccc1 | inactive | inactive | inactive | inactive | inactive | inactive | 
CO[C@H]1CC[C@H](O[C@@H]2C[C@@H]([C@@H](C)/C=C(\C)C(=O)[C@H](C)C[C@H](C)C(=O)O)O[C@@]3(CC[C@@](C)([C@H]4CC[C@@H](C)[C@@]5(O[C@@H]([C@H]6O[C@@](O)(CO)[C@H](C)C[C@@H]6C)C[C@@H]5C)O4)O3)[C@@H]2C)O[C@@H]1C |  |  |  |  |  |  | MIC [9]: 0.1 to 3 µM; IC50 ([10]; Homo sapiens, A549, 48 h): 1.2 µM; MIC ([11]; Salmonella enterica, ATCC 10708, read-out: MIC): 0.1 to 3 µM (≈ 0.0851 to 2.55 µg/mL); MIC ([12]; Staphylococcus aureus, ATCC 6538, read-out: MIC): 0.1 to 3 µM (≈ 0.0851 to 2.55 µg/mL); MIC ([13]; Micrococcus luteus, NRRL B-287, read-out: MIC): 0.1 to 3 µM (≈ 0.0851 to 2.55 µg/mL); EC50 [14]: 0.038 µM
NC(=O)[C@@H]1COC(c2ccccc2O)=N1 | inactive | inactive | inactive | inactive | inactive | inactive | Activity [15]: Active
CC(C)C[C@@H]1NC(=O)[C@H]2C[C@@H](O)CN2C1=O | inactive | inactive | inactive | inactive | inactive | inactive | 
O=C(NC(CO)CO)c1ccccc1O | inactive | inactive | inactive | inactive | inactive | inactive | 
O=CN(O)CCC[C@@H](NC(=O)[C@H](CO)NC(=O)[C@@H]1COC(c2ccccc2O)=N1)C(=O)NCCC(=O)N[C@@H]1CCCN(O)C1=O | inactive | inactive | inactive | inactive | inactive | inactive | Activity [8]: inactive
NC(=O)c1ccccc1O | inactive | inactive | inactive | inactive | inactive | inactive | 
CNc1ccc(C(N)=O)cc1 | inactive | inactive | inactive | inactive | inactive | inactive | 
